# According to the EternaBench riboswitch data:
# System: MS2 coat protein
# Experiment: apparent Kd, MS2 coat protein; higher = weaker binding; RNA-MaP array; theophylline 2 mM where present
# Procedure, shortened: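 Stalled E. coli RNA polymerase transcribed the designs on Illumina sequencing-chip clusters. SNAP-549-labelled MS2 coat protein was titrated from 0.7 or 1.5 nM, doubling to 3 µM, without and then with constant ligand, in 100 mM Tris-HCl pH 7.5, 80 mM KCl, 4 mM MgCl2, BSA, DTT, yeast tRNA and Tween-20. Per-cluster binding curves were fitted to green signal normalised to red-channel RNA signal and control-cluster median Fmax. The apparent Kd is the median of the filtered fits.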
# [1] = designed as: OFF switch for theophylline, no ligand
# [2] = ligand present: theophylline, designed as: OFF switch for theophylline
# [3] = designed as: ON switch for theophylline, no ligand
# [4] = ligand present: theophylline, designed as: ON switch for theophylline
Sequence,apparent Kd [1],apparent Kd [2],apparent Kd [3],apparent Kd [4]
AGCCCUGUGCUAGAUACCAGCUACAUGAGGAUCACCCAUGUGCGUCAAGACUGACUGUGUAGCCCUUGGCAGCUACUCGCAUGUA,12.6 nM,23 nM,–,–
AGCGACAUGCGUGAUACCAGCUACAUGAGGAUCACCCAUGUACGUCAGAAAUGACUGUGUAGCCCUUGGCAGCAUAGUGCAUGUC,32.6 nM,60.7 nM,–,–
AGCGCAGGUCCUGAUACCAGAGACAUGAGGAUCACCCAUGUCCGAUGGUCCUGCCUCAGGCUCCCUUGGCAGCAGGGCUUGUGCU,10.3 nM,20.4 nM,–,–
AGGAAACAACAUGAGGAUCACCCAUGUGAUACCAGUCAAAUAAAAGACCCUUGGCAGCACACAUGACAUGAGGAUCACCCAUGUA,–,–,31.9 nM,77 nM
AGUAAUCUAUCAGAUACCAGACCCUCUUUAACAUGAGGAUCACCCAUGUCUAUGUUCUACGUCCCUUGGCAGCUGUAAAUGAUAA,–,–,45.9 nM,20.9 nM
AGUACUCGAACGGAUACCAGCCGGACAUGAGGAUCACCCAUGUCCUACCUCUGUUCGGUUGGCCCUUGGCAGCCGUUCGUGUACA,–,–,99.4 nM,93.3 nM
AUAAAUAUAACCGAUACCAGCCUUAUACAUGAGGAUCACCCAUGUUAUGCUUCCUUUCUUGGCCCUUGGCAGCGGAAAUGGGUAA,–,–,57.9 nM,26.4 nM
AUAAGUAAUGUCUCGUGUAUUAUUACAGAUACCAGACUAUCCUAUGUCCCUUGGCAGCUGGAUUACAUGAGGAUCACCCAUGUGG,43.6 nM,35 nM,–,–
AUAAUGGGUAUCGGAUUAUCAUGGAAUGAUACCAGAUACUUAGAUAUCCCUUGGCAGCAUGAGGACAUGAGGAUCACCCAUGUAU,46.4 nM,118 nM,–,–
AUAAUGGGUUUCGGACUAUCAUGGAAUGAUACCAGAUACUUAGAAAUCCCUUGGCAGCAUGAGGACAUGAGGAUCACCCAUGUAU,57.9 nM,61.5 nM,–,–
AUAUCAUAGAGUGAUACCAGACUACAUGAGGAUCACCCAUGUGACAUUUAAAUAUCAUUUGUCCCUUGGCAGCACAUUAAGUACA,67.3 nM,65.4 nM,–,–
AUCCUUAAUAGGGUAAAUGGAUAAAGUGAUACCAGUCAAAUACAAGACCCUUGGCAGCACAAGGACAUGAGGAUCACCCAUGUCA,–,–,20.5 nM,14.7 nM
AUCGUACCUGAUGAUACCAGCAAGUGAUCAUAACAUGAGGAUCACCCAUGUAAUCAGUGAUGCCCUUGGCAGCAUAAUCGAUACA,–,–,178 nM,140 nM
CAUACUUUAGUAUGUAAUGUGGACAGUGAUACCAGAUACGAAAGUAUCCCUUGGCAGCACAACAUGAGGAUCACCCAUGUAUUUU,–,–,19.4 nM,–
CGACGAUACCUGGAUACCAGCGACAUGAGGAUCACCCAUGUAUGUGGAUCAGCCAUGAUAUGCCCUUGGCAGCCACCAAAGUCGG,14.9 nM,51.9 nM,–,–
CGGUUUGUGAUGGAUACCAGCAGAGUGACUGUUUAUCCUGACAUGAGGAUCACCCAUGUGUGCCCUUGGCAGCUGUUGUGGGCUG,80.4 nM,80.8 nM,–,–
CGUGGUGGGACGGAUACCAGCCACCGCGGCAACGCAACAUGAGGAUCACCCAUGUUGGGUGGCCCUUGGCAGCUGUCCUGCGGCG,–,–,11.5 nM,13.4 nM
CUCUGAGUCCGAAAGGACUCAGAGGCGGAUACCAGCGAGGUCCAUCGCCCUUGGCAGCCGAACAUGAGGAUCACCCAUGUCGGUA,–,–,10.5 nM,14.5 nM
GAAUAUUACAUGAGGAUCACCCAUGUAGAUACCAGCCUUGAUUGUGGCCCUUGGCAGCUACGCCGUGAAUGCCUCAGUUGCUUAC,90.7 nM,31.5 nM,–,–
GAGCUGAUGUAGGGCGGAUAUCCGUGAGAUACCAGUACAGAAAUGUACCCUUGGCAGCUCUUCCUUACAUGAGGAUCACCCAUGU,19.4 nM,36.1 nM,–,–

Sequence,apparent Kd [1],apparent Kd [2],apparent Kd [3],apparent Kd [4]
GAUGAACUAUAUGAUACCAGACAACAUGAGGAUCACCCAUGUGUAAGUCGUCCUCUGCCUGUCCCUUGGCAGCGUAUAGUUUAUC,47.6 nM,84 nM,–,–
GAUGAACUAUUUGAUACCAGACUACAUGAGGAUCACCCAUGUGCGCGUCGUCCUCUGCCAGUCCCUUGGCAGCAAAUAGUUUAUC,101 nM,127 nM,–,–
GCACCAGGUACGGAUACCAGCUGCCAGCGUUACAUGAGGAUCACCCAUGUGAUCUGAUAUAGCCCUUGGCAGCUGUACCUGGUGC,–,–,110 nM,865 nM
GCGAUACAUGAGGAUCACCCAUGUGCAGAUACCAGAGGUGCAUGCCUCCCUUGGCAGCUGCGACGCUCUGGCAUCUUGUGGGAUG,–,–,69.1 nM,71 nM
GGCCGAUGGUGCGAUACCAGCUUGAGUGUACUGGCCAGGUACAUGAGGAUCACCCAUGUAAGCCCUUGGCAGCGCGUCAGAGGCC,–,35.8 nM,–,–
GGCUGUUGCGAUUUGAAGCGGCAGCGUGAUACCAGAUGUAAGAGCGUCCCUUGGCAGCACGUUUACAUGAGGAUCACCCAUGUCA,–,–,106 nM,60 nM
UAUAUAUAUAUGGAUACCAGCAGAGAAAACGUUUAUCCUAACAUGAGGAUCACCCAUGUAUGCCCUUGGCAGCUGUAUAUAUAUA,24.9 nM,32.4 nM,–,–
UAUCUUGCGGGCGCCCGCAAGGUUGCGGAUACCAGCGAGAUAAAUCGCCCUUGGCAGCCGAACAUGAGGAUCACCCAUGUCGGAC,–,–,9.99 nM,12.7 nM
UCAUGAGGAUCACCCAUGUGGCGUCUUGAUACCAGACGAGAAGUAGUCCCUUGGCAGCAAAUACAUGAGGAUCACCCAUGUAGGA,38.6 nM,63.7 nM,–,–
UCGCAUUGCUGCGAUACCAGACAUGAGGAUCACCCAUGUACCAAGAAAACGUACAUAAAUGUCCCUUGGCAGCGCAGCAAUGCGU,443 nM,1110 nM,–,–
UGACAUUGCUCAGAUACCAGACAUGAGGAUCACCCAUGUACCAAGGUACCCGAAAGGAAUGUCCCUUGGCAGCUGAGCAAUGUCU,9.93 nM,21.6 nM,–,–
UGACAUUGCUCAGAUACCAGACAUGAGGAUCACCCAUGUGCCAAAACGUACUAAAUAAAUGUCCCUUGGCAGCUGAGCAAUGUCU,12.6 nM,126 nM,–,–
UGAUCCUACAGAGAUACCAGUGCCACUAAAUAACUAAACACAUGAGGAUCACCCAUGUAACACCCUUGGCAGCUCAACUAAAGGG,–,–,27.4 nM,19.2 nM
UGGUACAUGAGGAUCACCCAUGUGCCGGAUACCAGAGAGCCGGCUCUCCCUUGGCAGCUGGCGCGACAUGAGGAUCACCCAUGUG,25.2 nM,38.4 nM,–,–
UGGUACAUGAGGAUCACCCAUGUUCCAGAUACCAGAUACCCGGUUAUCCCUUGGCAGCUGGUGGUACAUGAGGAUCACCCAUGUG,36.1 nM,86.7 nM,–,–
UGUAUGUGAUUUGAUACCAGACCAACUGGUAAUACAUGAGGAUCACCCAUGUAGAUUUGGGUCCCUUGGCAGCAAAUCGCAUACU,–,–,48 nM,11.7 nM
UUAUGAUGUUCCGAUACCAGCCAUGUGGUUCUAACUUAACAUGAGGAUCACCCAUGUACCGGCCCUUGGCAGCGGAUGUGGAUUA,–,–,11.2 nM,17 nM
UUAUUUAUAAUGGAUACCAGUUUAAUGGCCGCAAAUCCUGACAUGAGGAUCACCCAUGUAAGCCCUUGGCAGCUGUUAUGGGUUU,34.8 nM,41.3 nM,–,–
UUAUUUAUAAUUGAUACCAGUUUAAUGGCCGCAAAUCCUGACAUGAGGAUCACCCAUGUAAGCCCUUGGCAGCGGUUAUGGGUUU,21 nM,21.1 nM,–,–
UUUGAUAGGACAGAUACCAGCGUGUUGUUGAACAUGAGGAUCACCCAUGUAGUGAUCAAGCGCCCUUGGCAGCUGGUUUGUUAGG,–,–,236 nM,81.7 nM
